Article PMC3372638 (Journal of Molecular Biology, 2012)
Numbering of substitutions follows the chain as printed.

Experiments:
HsP5CDH [1] = target: T1, HsP5CDH (Homo sapiens, UniProt P30038); assay: isothermal titration calorimetry; type: binding
T1 sequence (P30038 18-563): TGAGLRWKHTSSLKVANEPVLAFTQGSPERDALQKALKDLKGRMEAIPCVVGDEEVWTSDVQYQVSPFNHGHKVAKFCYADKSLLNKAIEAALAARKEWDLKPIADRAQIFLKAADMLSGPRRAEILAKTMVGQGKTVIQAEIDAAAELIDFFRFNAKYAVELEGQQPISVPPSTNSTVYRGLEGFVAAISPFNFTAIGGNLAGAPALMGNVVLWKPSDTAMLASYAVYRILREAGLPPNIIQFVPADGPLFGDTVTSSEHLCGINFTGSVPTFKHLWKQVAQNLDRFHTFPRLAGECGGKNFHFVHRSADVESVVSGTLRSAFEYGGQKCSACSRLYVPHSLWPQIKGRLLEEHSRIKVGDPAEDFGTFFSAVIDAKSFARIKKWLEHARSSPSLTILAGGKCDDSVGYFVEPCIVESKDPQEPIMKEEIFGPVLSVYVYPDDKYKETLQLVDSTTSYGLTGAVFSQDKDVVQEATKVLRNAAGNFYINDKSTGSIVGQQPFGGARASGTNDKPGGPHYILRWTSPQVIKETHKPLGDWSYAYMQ
Outline: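 His-tagged human P5CDH was expressed in E. coli BL21(DE3)pLysS and purified by Ni2+-affinity then anion exchange. It was dialysed into 50 mM Tris, 50 mM NaCl, 0.5 mM THP, 0.5 mM EDTA, 5 % glycerol, pH 8.0, with NAD+ dissolved in the dialysate and pH-matched. Run at 25 °C: 20 μl NAD+ injections every 240 s, 250 rpm, 4 μl pre-injection discarded. Three titrations (30, 34, 47 μM protein) were fitted globally to a single-site model.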

HsP5CDH [2] = target: T2, HsP5CDH (Homo sapiens, UniProt P30038, S352A); assay: isothermal titration calorimetry; type: binding
T2 sequence (P30038 18-563 S352A): T1 sequence (P30038 18-563) with S335A
Outline: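 Site-directed S352A mutant of His-tagged human P5CDH was expressed in E. coli BL21(DE3)pLysS and purified by Ni2+-affinity and anion exchange. It was dialysed into 50 mM Tris, 50 mM NaCl, 0.5 mM THP, 0.5 mM EDTA, 5 % glycerol, pH 8.0, with NAD+ in the dialysate and pH-matched. Titrated at 25 °C: 20 μl injections at 240-s intervals, 250 rpm, 4 μl pre-injection discarded. Fitted to a single-site binding model.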

AUC = target: the molecule itself; assay: AUC
crystal structure = target: the molecule itself; assay: crystal structure

NC(=O)c1ccc[n+]([C@@H]2O[C@H](COP(=O)(O)OP(=O)(O)OC[C@H]3O[C@@H](n4cnc5c(N)ncnc54)[C@H](O)[C@@H]3O)[C@@H](O)[C@H]2O)c1 [NAD^+]
Kd (HsP5CDH [1]): 15 µM | Kd (HsP5CDH [2]): 10 µM

B1: human Δ1-pyrroline-5-carboxylate dehydrogenase (enzyme, UniProt P30038-1 18-563, looked up)
chain: T1 sequence (P30038 18-563)
stoichiometry N (AUC): 2

B2: human Δ1-pyrroline-5-carboxylate dehydrogenase with Ser352 mutated to Ala (enzyme, UniProt P30038-1 18-563, looked up)
chain: T1 sequence (P30038 18-563) with S335A
binding result (crystal structure): binds

B3: human Δ1-pyrroline-5-carboxylate dehydrogenase with Ser352 mutated to Leu (enzyme, UniProt P30038-1 18-563, looked up)
chain: T1 sequence (P30038 18-563) with S335L
binding result (crystal structure): binds
